Experimental data from ChEMBL document CHEMBL3763053, “Synthesis of diacylated γ-glutamyl-cysteamine prodrugs, and in vitro evaluation of their cytotoxicity and intracellular delivery of cysteamine” (Eur J Med Chem, 2016).

Assays:
HaCaT = assay: Cytotoxicity against human HaCaT cells assessed as reduction in cell viability after 48 hrs by MTT assay; format: cell-based
Outline: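 HaCaT keratinocytes were exposed for 48 h at 37 °C under 5% CO2 to test agents dissolved in medium. Nine twofold serial dilutions ran from 500 down to 1.95. Cells were then rinsed with PBS (pH 7.4) and given MTT at 0.5 mg/mL in PBS for 10 min in the dark, then read at 595 nm. Survival is a percentage of control wells, averaged over 12 replicates. EC50 came from non-linear regression of dose-response curves.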

[1] = Dissociation constant, pKa of compound at pH 2 to 12 at 1 to 2 mg by potentiometric titration method; format: physicochemical
Outline: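 Accurately weighed sample loaded into an automated Sirius T3 for pH-metric analysis, using automated acid-base titration. The pKa was computed from the titration data. The value is the mean of 3 titrations.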

physchem = conditions: octanol/water, pH 2
[2] = Lipophilicity, log D of compound at pH 7.4; conditions: buffer
[3] = Prodrug activation in human PT37 cells assessed as intracellular cysteamine-CMQT formation at 20 uM incubated for 2 to 24 hrs by HPLC analysis; format: cell-based; conditions: pt37, 20 µM
Outline: (§1)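 PT37 normal human proximal tubule cells were grown in DMEM/F12 with 2 mM L-glutamine, penicillin-streptomycin and 10% heat-inactivated FCS at 37 °C under 5% CO2. Confluent monolayers got […] test agent in medium at 37 °C for 0, 2, 6, 16 or 24 h. Cells were trypsin-harvested, lysed and centrifuged. Pellet protein was measured by Bradford against BSA standards. Supernatant thiols were reduced with NaBH4, derivatised with CMQT and analysed by HPLC with UV and fluorescence detection. Results are nmol/mg protein, n=3.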

Serum = assay: Prodrug activation in fetal bovine serum containing medium assessed as cysteamine formation after 24 hrs by LC-MS analysis; set-up: species or system Bos taurus; conditions: cattle
Outline: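 Prodrug was incubated in medium containing fetal bovine serum for up to 24 h. Hydrolysis and cysteamine release were monitored by LC-MS.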

[4] = Prodrug activation in human PT37 cells assessed as intracellular cysteamine-CMQT formation per mg protein at 20 uM after 24 hrs by HPLC analysis; format: cell-based; conditions: pt37, 24 h; outline: as §1
[5] = Prodrug activation in human PT37 cells assessed as intracellular cysteamine-CMQT formation at 20 uM after 2 hrs by HPLC analysis; format: cell-based; conditions: pt37, 2 h; outline: as §1
[6] = Prodrug activation in human PT37 cells assessed as intracellular cysteamine-CMQT formation per mg protein at 20 uM after 6 hrs by HPLC analysis; format: cell-based; conditions: pt37, 6 h; outline: as §1
[7] = Drug metabolism in water assessed as oxidation of cysteamine by measuring cysteamine-CMQT level at pH 4.66 at 0.01 M after 3 hrs by HPLC-UV method; format: physicochemical; conditions: buffer, pH 4.66, 3 h
[8] = Drug metabolism in water assessed as oxidation of cysteamine by measuring cysteamine-CMQT level at pH 4.66 at 0.01 M after 1 hr by HPLC-UV method; format: physicochemical; conditions: buffer, pH 4.66, 1 h

SMILES | EC50 (HaCaT; Homo sapiens, HaCaT, 48 h) [µM] | pKa [1] | logP (physchem) | logD [2] | Drug metabolism [3] | also measured
CCCOC(=O)[C@@H](N)CCC(=O)NCCSC(=O)c1ccccc1 | 75 |  |  |  |  | 
CCOC(=O)[C@@H](N)CCC(=O)NCCSC(=O)C(C)(C)C.Cl | 228 | 8.9 | 1.22 | -0.29 | metabolite_detected | 
CCOC(=O)[C@@H](N)CCC(=O)NCCSC(C)=O.Cl | 1730 | 8.94 | 0.11 | -1.44 | metabolite_detected | Drug metabolism (Serum): metabolite_notdetected
Cl.Cl.NCCS |  |  |  |  | metabolite_notdetected | 
CCCCOC(=O)[C@@H](N)CCC(=O)NCCSC(C)=O.Cl | 563 | 8.69 | 0.43 | -0.88 | metabolite_detected | 
CCCOC(=O)[C@@H](N)CCC(=O)NCCSC(C)=O.Cl | 548 | 8.8 | 0.21 | -1.21 | metabolite_detected | 
N[C@@H](CCC(=O)NCCS)C(=O)O |  |  |  |  |  | Drug metabolism (Serum): metabolite_notdetected
Cl.NCCS [CYSTEAMINE HYDROCHLORIDE] |  | 8.15 |  |  |  | Drug metabolism [4]: 0.22 nmol/mg; Drug metabolism [5]: metabolite_detected; EC50 (HaCaT; hacat): 309 µM; Drug metabolism [6]: 0.84 nmol/mg; Drug metabolism [7]: metabolite_notdetected; Drug metabolism [8]: 50%
CCCCOC(=O)[C@@H](N)CCC(=O)NCCSC(=O)C(C)(C)C | 102 |  |  |  |  | 
CCCOC(=O)[C@@H](N)CCC(=O)NCCSC(=O)C(C)(C)C | 152 |  |  |  |  | 
CCCCOC(=O)[C@@H](N)CCC(=O)NCCSC(=O)c1ccccc1 | 97 |  |  |  |  | 
CCOC(=O)[C@@H](N)CCC(=O)NCCSC(=O)c1ccccc1.Cl | 331 | 8.85 | 1.09 | -0.37 | metabolite_detected | 
